Tests used:
[1] = Ex vivo inhibition of MAOA in CD1 mouse brain homogenates assessed as MAOA level at 1 mg/kg, po administered via gavage for 7 days and measured 1 hr post last dose by monoamine oxidase assay (reference value: 0.39 +/- 0.04 nmol/min/mg); format: functional; conditions: time 7 day
[2] = Ex vivo inhibition of MAOA in CD1 mouse brain homogenates assessed as inhibition of 5-HT deamination by measuring 5-HIAA metabolite levels by using at 10 mg/kg, po administered via gavage for 7 days and measured 1 hr post last dose by HPLC analysis (reference value: 0.33 +/- 0.02 ug/g); format: functional; conditions: time 7 day
[3] = target: T1, Amine oxidase [flavin-containing] B (Homo sapiens, UniProt P27338); assay: Reversible inhibition of human MAO-B assessed as residual enzyme activity at 4 fold IC50 incubated for 15 mins and measured before dialysis relative to control
T1 sequence (P27338 whole entry): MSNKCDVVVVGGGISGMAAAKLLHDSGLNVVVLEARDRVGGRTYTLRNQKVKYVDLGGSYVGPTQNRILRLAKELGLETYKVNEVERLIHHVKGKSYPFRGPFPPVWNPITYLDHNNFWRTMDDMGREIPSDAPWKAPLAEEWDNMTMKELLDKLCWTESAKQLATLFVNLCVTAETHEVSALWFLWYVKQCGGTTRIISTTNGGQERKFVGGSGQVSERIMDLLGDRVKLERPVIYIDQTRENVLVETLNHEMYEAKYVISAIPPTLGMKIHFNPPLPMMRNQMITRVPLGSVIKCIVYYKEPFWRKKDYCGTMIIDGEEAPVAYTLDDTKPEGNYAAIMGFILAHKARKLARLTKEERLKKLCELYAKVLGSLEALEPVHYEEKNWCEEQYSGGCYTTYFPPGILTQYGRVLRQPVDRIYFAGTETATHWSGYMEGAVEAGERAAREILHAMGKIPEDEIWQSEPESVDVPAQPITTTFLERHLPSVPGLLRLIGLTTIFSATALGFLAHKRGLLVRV
In short: (§1)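 Dialysed (MWCO 12 000) at 4 °C for 24 h against 100 mM potassium phosphate pH 7.4, 5% sucrose, buffer changed twice. Dialysed and undialysed mixtures assayed together; residual activity from triplicates.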

[4] = Ex vivo inhibition of MAOA in CD1 mouse brain homogenates assessed as inhibition of 5-HT deamination by measuring 5-HIAA metabolite levels by using at 3 mg/kg, po administered via gavage for 7 days and measured 1 hr post last dose by HPLC analysis (reference value: 0.33 +/- 0.02 ug/g); format: functional; conditions: time 7 day
[5] = Ex vivo inhibition of MAOA in CD1 mouse brain homogenates assessed as inhibition of 5-HT deamination by measuring 5-HIAA metabolite levels by using at 1 mg/kg, po administered via gavage for 7 days and measured 1 hr post last dose by HPLC analysis (reference value: 0.33 +/- 0.02 ug/g); format: functional; conditions: time 7 day
[6] = Ex vivo inhibition of MAOA in CD1 mouse brain homogenates assessed as 5-HT levels at 1 mg/kg, po administered via gavage for 7 days and measured 1 hr post last dose by ELISA kit method (reference value: 0.78 +/- 0.01 ug/g); format: functional; conditions: time 7 day
[7] = target: T1, Amine oxidase [flavin-containing] B; assay: Reversible inhibition of human MAO-B assessed as residual enzyme activity at 4 fold IC50 incubated for 15 mins and measured 24 hrs post dialysis relative to control; conditions: 24.25 h, time 1455 min; in short: as §1
[8] = target: T2, Amine oxidase [flavin-containing] A (Homo sapiens, UniProt P21397); assay: Reversible inhibition of human MAO-A assessed as residual enzyme activity at 4 fold IC50 incubated for 15 mins and measured 24 hrs post dialysis by dialysis method relative to control; conditions: 24.25 h, time 1455 min; in short: as §1
T2 sequence (P21397 whole entry): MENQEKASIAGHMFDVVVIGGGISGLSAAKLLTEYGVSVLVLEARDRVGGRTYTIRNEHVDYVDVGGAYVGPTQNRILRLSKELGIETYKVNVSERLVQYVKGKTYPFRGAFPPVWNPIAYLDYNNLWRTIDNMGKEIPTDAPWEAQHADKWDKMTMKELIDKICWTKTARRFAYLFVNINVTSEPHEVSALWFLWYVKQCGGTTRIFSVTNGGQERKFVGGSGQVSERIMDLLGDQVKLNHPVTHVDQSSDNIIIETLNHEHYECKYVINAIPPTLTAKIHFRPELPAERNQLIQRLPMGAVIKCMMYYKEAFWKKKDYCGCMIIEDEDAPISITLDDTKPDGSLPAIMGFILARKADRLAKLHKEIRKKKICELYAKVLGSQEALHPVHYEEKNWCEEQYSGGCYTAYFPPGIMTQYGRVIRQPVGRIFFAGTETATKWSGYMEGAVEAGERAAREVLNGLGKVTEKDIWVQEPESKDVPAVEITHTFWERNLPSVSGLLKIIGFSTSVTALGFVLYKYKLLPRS

[9] = Ex vivo inhibition of MAOA in CD1 mouse brain homogenates assessed as 5-HT levels at 10 mg/kg, po administered via gavage for 7 days and measured 1 hr post last dose by ELISA kit method (reference value: 0.78 +/- 0.01 ug/g); format: functional; conditions: time 7 day
[10] = target: T2, Amine oxidase [flavin-containing] A; assay: Reversible inhibition of human MAO-A assessed as residual enzyme activity at 4 fold IC50 incubated for 15 mins and measured before dialysis by dialysis method relative to control; in short: as §1
[11] = Ex vivo inhibition of MAOA in CD1 mouse brain homogenates assessed as MAOA level at 10 mg/kg, po administered via gavage for 7 days and measured 1 hr post last dose by monoamine oxidase assay (reference value: 0.39 +/- 0.04 nmol/min/mg); format: functional; conditions: time 7 day
[12] = Cytotoxicity against human HepG2 cells assessed as cell viability at 7.5 uM incubated for 2 hrs by MTT assay relative to control; format: cell-based; conditions: read-out: Activity
In short: (§2)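 HepG2 human hepatoma cells; viability read by MTT assay, with 0.1% DMSO as vehicle control. Viability given as % of control, mean ± SEM (n = 3); p < 0.05 taken as significant.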

[13] = Cytotoxicity against human HepG2 cells assessed as cell viability at 30 uM incubated for 2 hrs by MTT assay relative to control; format: cell-based; conditions: read-out: Activity; in short: as §2
[14] = Ex vivo inhibition of MAOA in CD1 mouse brain homogenates assessed as 5-HT levels at 3 mg/kg, po administered via gavage for 7 days and measured 1 hr post last dose by ELISA kit method (reference value: 0.78 +/- 0.01 ug/g); format: functional; conditions: time 7 day
[15] = Ex vivo inhibition of MAOA in CD1 mouse brain homogenates assessed as MAOA level at 3 mg/kg, po administered via gavage for 7 days and measured 1 hr post last dose by monoamine oxidase assay (reference value: 0.39 +/- 0.04 nmol/min/mg); format: functional; conditions: time 7 day
[16] = Cytotoxicity against human HepG2 cells assessed as cell viability at 15 uM incubated for 2 hrs by MTT assay relative to control; format: cell-based; conditions: read-out: Activity; in short: as §2
[17] = Ex vivo inhibition of MAOA in CD1 mouse brain homogenates assessed as 5-HT levels at 20 mg/kg, po administered as subchronic dose via gavage for 7 days and measured 1 hr post last dose by ELISA kit method (reference value: 0.78 +/- 0.01 ug/g); format: functional; conditions: time 7 day

Row | SMILES | Activity [1] | Activity [2] | Activity [3] | Activity [4] | Activity [5] | Activity [6] | Activity [7] | Activity [8] | Activity [9] | Activity [10] | Activity [11] | viability at 2 h, 7.5 µM [12] | viability at 2 h, 30 µM [13] | Activity [14] | Activity [15] | viability at 2 h, 15 µM [16] | Activity [17]
1 | COc1ccc(C2=NN(C(=O)Cn3c(=O)oc4ccc(C)cc43)C(c3cccc(OC)c3OC)C2)cc1 (stereo not drawn) | 0.39 nmol/min/mg | 0.29 µg/g | 74.19% | 0.3 µg/g | 0.32 µg/g | 0.8 µg/g | 94.16% | 92.55% | 0.99 µg/g | 22.16% | 0.27 nmol/min/mg | 101% | 84.9% | 0.85 µg/g | 0.34 nmol/min/mg | 99.6% | 
2 | O=C(NCCN1CCOCC1)c1ccc(Cl)cc1 [MOCLOBEMIDE] | 0.41 nmol/min/mg | 0.3 µg/g | 88% | 0.32 µg/g | 0.33 µg/g | 0.78 µg/g | 89.55% | 93.77% | 0.82 µg/g | 36% | 0.4 nmol/min/mg | 90.8% | 86% | 0.79 µg/g | 0.41 nmol/min/mg | 88.5% | 0.91 µg/g
